Laboratory results as given in ChEMBL document CHEMBL1137648, “Synergistic efficacy of the combination of ST-246 with CMX001 against orthopoxviruses” (Antimicrob Agents Chemother, 2007).

Assays:
Cowpox virus [1] = assay: Antiviral activity against Cowpox virus Brighton infected BALB/c mouse assessed as virus-induced mortality at 3 mg/kg, po treated for 5 days after 6 days of viral inoculation; type: functional, Cowpox virus (Brighton Red)
Vaccinia virus [2] = assay: Antiviral activity against Vaccinia virus WR in HFF cells assessed as reduction plaque formation after 3 days; type: functional, organism-based; settings: Orthopoxvirus vaccinia, 72 h
Cowpox virus [3] = assay: Antiviral activity against Cowpox virus Brighton infected BALB/c mouse assessed as virus-induced mean day of death at 1 mg/kg, po treated for 5 days after 3 days of viral inoculation; type: functional, Cowpox virus (Brighton Red)
Cowpox virus [4] = assay: Antiviral activity against Cowpox virus Brighton infected BALB/c mouse assessed as virus-induced mean day of death at 0.3 mg/kg, po treated for 5 days after 3 days of viral inoculation; type: functional, Cowpox virus (Brighton Red)
Cowpox virus [5] = assay: Antiviral activity against Cowpox virus Brighton infected BALB/c mouse assessed as virus-induced mortality at 0.3 mg/kg, po treated for 5 days after 3 days of viral inoculation; type: functional, Cowpox virus (Brighton Red)
Cowpox virus [6] = assay: Antiviral activity against Cowpox virus Brighton infected BALB/c mouse assessed as virus-induced mean day of death at 0.3 mg/kg, po treated for 5 days after 1 day of viral inoculation; type: functional, Cowpox virus (Brighton Red)
Cowpox virus [7] = assay: Antiviral activity against Cowpox virus Brighton infected BALB/c mouse assessed as virus-induced mean day of death at 3 mg/kg, po treated for 5 days after 3 days of viral inoculation; type: functional, Cowpox virus (Brighton Red)
Cowpox virus [8] = assay: Antiviral activity against Cowpox virus Brighton infected BALB/c mouse assessed as virus-induced mortality at 0.3 mg/kg, po treated for 5 days after 1 day of viral inoculation; type: functional, Cowpox virus (Brighton Red)
Vaccinia virus [9] = assay: Antiviral activity against Vaccinia virus Copenhagen in HFF cells assessed as reduction plaque formation after 3 days; type: functional, organism-based; settings: Orthopoxvirus vaccinia, 72 h
Cowpox virus [10] = assay: Antiviral activity against Cowpox virus Brighton infected BALB/c mouse assessed as virus-induced mean day of death at 0.3 mg/kg, po treated for 5 days after 6 days of viral inoculation; type: functional, Cowpox virus (Brighton Red)
Cowpox virus [11] = assay: Antiviral activity against Cowpox virus Brighton infected BALB/c mouse assessed as virus-induced mortality at 1 mg/kg, po treated for 5 days after 1 day of viral inoculation; type: functional, Cowpox virus (Brighton Red)
Cowpox virus [12] = assay: Antiviral activity against Cowpox virus Brighton infected BALB/c mouse assessed as virus-induced mean day of death at 3 mg/kg, po treated for 5 days after 6 days of viral inoculation; type: functional, Cowpox virus (Brighton Red)
Cowpox virus [13] = assay: Antiviral activity against Cowpox virus Brighton infected BALB/c mouse assessed as virus-induced mortality at 1 mg/kg, po treated for 5 days after 6 days of viral inoculation; type: functional, Cowpox virus (Brighton Red)
Cowpox virus [14] = assay: Antiviral activity against Cowpox virus Brighton infected BALB/c mouse assessed as virus-induced mean day of death at 1 mg/kg, po treated for 5 days after 6 days of viral inoculation; type: functional, Cowpox virus (Brighton Red)
Cowpox virus [15] = assay: Antiviral activity against Cowpox virus Brighton infected BALB/c mouse assessed as virus-induced mortality at 3 mg/kg, po treated for 5 days after 3 days of viral inoculation; type: functional, Cowpox virus (Brighton Red)
Cowpox virus [16] = assay: Antiviral activity against Cowpox virus Brighton infected BALB/c mouse assessed as virus-induced mortality at 1 mg/kg, po treated for 5 days after 3 days of viral inoculation; type: functional, Cowpox virus (Brighton Red)
Cowpox virus [17] = assay: Antiviral activity against Cowpox virus Brighton infected BALB/c mouse assessed as virus-induced mortality at 3 mg/kg, po treated for 5 days after 1 day of viral inoculation; type: functional, Cowpox virus (Brighton Red)
[18] = Selectivity index, ratio CC50 for HFF cells to EC50 for Cowpox virus Brighton; type: toxicity, cell-based; settings: human, read-out: Ratio CC50/EC50
[19] = Cytotoxicity against HFF cells after 7 days by neutral red assay; type: cell-based; settings: human
Procedure, shortened: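 Confluent non-dividing HFF cells (2.5 x 10^4 cells/well) were exposed to a drug concentration series for 7 days at 37°C. Monolayers were then neutral red-stained, and the CC50 is the concentration cytotoxic to 50% of uninfected cells. Values are the mean of ≥2 assays ± standard deviation.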

Cowpox virus [20] = assay: Antiviral activity against Cowpox virus Brighton infected BALB/c mouse assessed as virus-induced mortality at 0.3 mg/kg, po treated for 5 days after 6 days of viral inoculation; type: functional, Cowpox virus (Brighton Red)
Cowpox virus [21] = assay: Antiviral activity against Cowpox virus Brighton in HFF cells assessed as reduction plaque formation after 3 days; type: functional, organism-based, Cowpox virus (Brighton Red); settings: 72 h
[22] = Selectivity index, ratio CC50 for HFF cells to EC50 for Vaccinia virus WR; type: toxicity, cell-based; settings: human, read-out: Ratio CC50/EC50
[23] = Selectivity index, ratio CC50 for HFF cells to EC50 for Vaccinia virus Copenhagen; type: toxicity, cell-based; settings: human, read-out: Ratio CC50/EC50
Cowpox virus [24] = assay: Antiviral activity against Cowpox virus Brighton infected BALB/c mouse assessed as virus-induced mean day of death at 1 mg/kg, po treated for 5 days after 1 day of viral inoculation; type: functional, Cowpox virus (Brighton Red)
Cowpox virus [25] = assay: Antiviral activity against Cowpox virus Brighton infected BALB/c mouse assessed as virus-induced mortality at 5 mg/kg, ip treated for 5 days after 6 days of viral inoculation; type: functional, Cowpox virus (Brighton Red); settings: route intraperitoneal
Cowpox virus [26] = assay: Antiviral activity against Cowpox virus Brighton infected BALB/c mouse assessed as virus-induced mean day of death at 15 mg/kg, ip treated for 5 days after 6 days of viral inoculation; type: functional, Cowpox virus (Brighton Red); settings: route intraperitoneal
Cowpox virus [27] = assay: Antiviral activity against Cowpox virus Brighton infected BALB/c mouse assessed as virus-induced mean day of death at 5 mg/kg, ip treated for 5 days after 6 days of viral inoculation; type: functional, Cowpox virus (Brighton Red); settings: route intraperitoneal
Cowpox virus [28] = assay: Antiviral activity against Cowpox virus Brighton infected BALB/c mouse assessed as virus-induced mean day of death at 25 mg/kg, ip treated for 5 days after 6 days of viral inoculation; type: functional, Cowpox virus (Brighton Red); settings: route intraperitoneal
Cowpox virus [29] = assay: Antiviral activity against Cowpox virus Brighton infected BALB/c mouse assessed as virus-induced mortality at 15 mg/kg, ip treated for 5 days after 6 days of viral inoculation; type: functional, Cowpox virus (Brighton Red); settings: route intraperitoneal
Cowpox virus [30] = assay: Antiviral activity against Cowpox virus Brighton infected BALB/c mouse assessed as virus-induced mortality at 15 mg/kg, ip treated for 5 days after 3 days of viral inoculation; type: functional, Cowpox virus (Brighton Red); settings: route intraperitoneal
Cowpox virus [31] = assay: Antiviral activity against Cowpox virus Brighton infected BALB/c mouse assessed as virus-induced mortality at 25 mg/kg, ip treated for 5 days after 6 days of viral inoculation; type: functional, Cowpox virus (Brighton Red); settings: route intraperitoneal
Cowpox virus [32] = assay: Antiviral activity against Cowpox virus Brighton infected BALB/c mouse assessed as virus-induced mortality at 15 mg/kg, ip once daily for 5 days; type: functional, Cowpox virus (Brighton Red); settings: route intraperitoneal
Cowpox virus [33] = assay: Antiviral activity against Cowpox virus Brighton infected BALB/c mouse assessed as virus-induced mortality at 10 mg/kg, po treated for 5 days after 6 days of viral inoculation; type: functional, Cowpox virus (Brighton Red)
Camelpox virus = assay: Antiviral activity against Camelpox virus in HFF cells assessed as inhibition of viral replication after 7 days; type: functional, organism-based; settings: 168 h
Ectromelia virus Moscow = assay: Antiviral activity against Ectromelia virus Moscow in HFF cells assessed as inhibition of viral replication after 7 days; type: functional, organism-based; settings: 168 h
Cowpox virus [34] = assay: Antiviral activity against Cowpox virus Brighton infected BALB/c mouse assessed as virus-induced mean day of death at 10 mg/kg, po treated for 5 days after 6 days of viral inoculation; type: functional, Cowpox virus (Brighton Red)
Cowpox virus [35] = assay: Antiviral activity against Cowpox virus Brighton infected BALB/c mouse assessed as virus-induced mortality at 10 mg/kg, po treated for 5 days after 1 day of viral inoculation; type: functional, Cowpox virus (Brighton Red)
Cowpox virus [36] = assay: Antiviral activity against Cowpox virus Brighton infected BALB/c mouse assessed as virus-induced mortality at 10 mg/kg, po treated for 5 days after 3 days of viral inoculation; type: functional, Cowpox virus (Brighton Red)
Cowpox virus [37] = assay: Antiviral activity against Cowpox virus Brighton in HFF cells assessed as inhibition of viral replication after 7 days; type: functional, organism-based, Cowpox virus (Brighton Red); settings: 168 h
Cowpox virus [38] = assay: Antiviral activity against Cowpox virus Brighton infected BALB/c mouse assessed as virus-induced mean day of death at 3 mg/kg, po treated for 5 days after 1 day of viral inoculation; type: functional, Cowpox virus (Brighton Red)
Variola virus = assay: microbe, parasite or virus in culture; settings: HFF, 168 h
Cowpox virus [39] = assay: Antiviral activity against Cowpox virus Brighton infected BALB/c mouse assessed as virus-induced mean day of death at 10 mg/kg, po treated for 5 days after 1 day of viral inoculation; type: functional, Cowpox virus (Brighton Red)
Vaccinia virus [40] = assay: microbe, parasite or virus in culture; settings: Orthopoxvirus vaccinia, Copenhagen, HFF, 168 h
Monkeypox virus = assay: Antiviral activity against Monkeypox virus in HFF cells assessed as inhibition of viral replication after 7 days; type: functional, organism-based; settings: 168 h
Cowpox virus [41] = assay: Antiviral activity against Cowpox virus Brighton infected BALB/c mouse assessed as virus-induced mean day of death at 10 mg/kg, po treated for 5 days after 3 days of viral inoculation; type: functional, Cowpox virus (Brighton Red)

CCCCCCCCCCCCCCCCOCCCOP(=O)(O)CO[C@H](CO)Cn1ccc(N)nc1=O [BRINCIDOFOVIR]
Activity (Cowpox virus [1]): 100%
EC50 (Vaccinia virus [2]): 130 nM
Activity (Cowpox virus [3]): 12 days
Activity (Cowpox virus [4]): 12.8 days
Activity (Cowpox virus [5]): 87%
Activity (Cowpox virus [6]): 11.7 days
Activity (Cowpox virus [7]): 16.3 days
Activity (Cowpox virus [8]): 73%
EC50 (Vaccinia virus [9]): 140 nM
Activity (Cowpox virus [10]): 10 days
Activity (Cowpox virus [11]): 20%
Activity (Cowpox virus [12]): 9.9 days
Activity (Cowpox virus [13]): 100%
Activity (Cowpox virus [14]): 9.9 days
Activity (Cowpox virus [15]): 27%
Activity (Cowpox virus [16]): 100%
Activity (Cowpox virus [17]): 0%
selectivity ratio [18]: 175
CC50 at 168 h [19]: 42 µM
Activity (Cowpox virus [20]): 100%
EC50 (Cowpox virus [21]): 240 nM
selectivity ratio [22]: 323
selectivity ratio [23]: 300
Activity (Cowpox virus [24]): 13.7 days

Nc1ccn(C[C@@H](CO)OCP(=O)(O)O)c(=O)n1.O.O [CIDOFOVIR]
Activity (Cowpox virus [25]): 93%
EC50 (Vaccinia virus [2]): 33000 nM
Activity (Cowpox virus [26]): 12.8 days
Activity (Cowpox virus [27]): 11.2 days
Activity (Cowpox virus [28]): 11.5 days
EC50 (Vaccinia virus [9]): 29200 nM
Activity (Cowpox virus [29]): 60%
Activity (Cowpox virus [30]): 0%
Activity (Cowpox virus [31]): 80%
selectivity ratio [18]: > 7.7
CC50 at 168 h [19]: > 317 µM
EC50 (Cowpox virus [21]): 41100 nM
selectivity ratio [22]: ≥ 9.6
Activity (Cowpox virus [32]): 0%
selectivity ratio [23]: > 10.9

O=C(NN1C(=O)[C@@H]2[C@@H]3C=C[C@@H]([C@H]4C[C@@H]34)[C@@H]2C1=O)c1ccc(C(F)(F)F)cc1 [TECOVIRIMAT]
Activity (Cowpox virus [1]): 80%
Activity (Cowpox virus [33]): 100%
EC50 (Vaccinia virus [2]): 100 nM
Activity (Cowpox virus [3]): 14.4 days
EC50 (Camelpox virus): ≤ 70 nM
EC50 (Ectromelia virus Moscow): ≤ 70 nM
Activity (Cowpox virus [34]): 13.5 days
Activity (Cowpox virus [35]): 73%
Activity (Cowpox virus [7]): 15.2 days
EC50 (Vaccinia virus [9]): 50 nM
Activity (Cowpox virus [11]): 100%
Activity (Cowpox virus [12]): 13.5 days
Activity (Cowpox virus [13]): 100%
Activity (Cowpox virus [14]): 9.5 days
Activity (Cowpox virus [36]): 13%
Activity (Cowpox virus [15]): 33%
Activity (Cowpox virus [16]): 100%
EC50 (Cowpox virus [37]): ≤ 70 nM
Activity (Cowpox virus [38]): 11.3 days
EC50 (Variola virus): ≤ 70 nM
Activity (Cowpox virus [39]): 13.2 days
Activity (Cowpox virus [17]): 20%
selectivity ratio [18]: > 208
CC50 at 168 h [19]: > 100 µM
EC50 (Cowpox virus [21]): 480 nM
selectivity ratio [22]: > 1000
selectivity ratio [23]: > 2000
EC50 (Vaccinia virus [40]): ≤ 70 nM
EC50 (Monkeypox virus): ≤ 70 nM
Activity (Cowpox virus [24]): 9.4 days
Activity (Cowpox virus [41]): 15.5 days
